Measured values reported in ChEMBL document CHEMBL1144404, “Aminoimidazolylmethyluracil analogues as potent inhibitors of thymidine phosphorylase and their bioreductive nitroimidazolyl prodrugs” (J Med Chem, 2005).

How the values were obtained:
[1] = substrate: O=c1[nH]c(=O)n([C@H]2C[C@H](O)[C@@H](CO)O2)cc1[N+](=O)[O-]; assay: Vmax against human thymidine phosphorylase
Outline: (§1)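 Recombinant human TP expressed in V79 Chinese hamster cells, 0.065 absorbance unit per assay. Continuous spectrophotometric assay at 355 nm, 25 °C, 0.1 M phosphate buffer pH 7.4, 0.2 mL total volume, with 5-nitro-2'-deoxyuridine as substrate; kinetic constants from initial rates.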

[2] = substrate: O=c1[nH]c(=O)n([C@H]2C[C@H](O)[C@@H](CO)O2)cc1[N+](=O)[O-]; assay: Michaelis-Menten constant against human thymidine phosphorylase; outline: as §1
[3] = substrate: O=c1[nH]c(=O)n([C@H]2C[C@H](O)[C@@H](CO)O2)cc1[N+](=O)[O-]; assay: (§2) Vmax against Escherichia coli thymidine phosphorylase
Outline: (§3)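 Continuous UV assay at 355 nm and 25 °C in 0.2 mL of 0.1 M potassium phosphate pH 7.4, using recombinant E. coli TP (ca. 0.00883 units per assay) added to start the reaction. Substrate is thymidine or 5-nitro-2'-deoxyuridine; phosphorolysis to 5-nitrouracil followed (εM 13300 M-1 cm-1 for substrate).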

[4] = substrate: Cc1cn([C@H]2C[C@H](O)[C@@H](CO)O2)c(=O)[nH]c1=O; assay: as §2; outline: as §3
[5] = substrate: O=c1[nH]c(=O)n([C@H]2C[C@H](O)[C@@H](CO)O2)cc1[N+](=O)[O-]; assay: Michaelis-Menten constant against Escherichia coli thymidine phosphorylase; outline: as §3

B1: Thymidine phosphorylase (Homo sapiens), P19971 (protein)
chain: MAALMTPGTGAPPAPGDFSGEGSQGLPDPSPEPKQLPELIRMKRDGGRLSEADIRGFVAAVVNGSAQGAQIGAMLMAIRLRGMDLEETSVLTQALAQSGQQLEWPEAWRQQLVDKHSTGGVGDKVSLVLAPALAACGCKVPMISGRGLGHTGGTLDKLESIPGFNVIQSPEQMQVLLDQAGCCIVGQSEQLVPADGILYAARDVTATVDSLPLITASILSKKLVEGLSALVVDVKFGGAAVFPNQEQARELAKTLVGVGASLGLRVAAALTAMDKPLGRCVGHALEVEEALLCMDGAGPPDLRDLVTTLGGALLWLSGHAGTQAQGAARVAAALDDGSALGRFERMLAAQGVDPGLARALCSGSPAERRQLLPRAREQEELLAPADGTVELVRALPLALVLHELGAGRSRAGEPLRLGVGAELLVDVGQRLRRGTPWLRVHRDGPALSGPQSRALQEALVLSDRAPFAAPSPFAELVLPPQQ
For B1, which Vmax [1] is on record?
The Vmax was 0.0086 mM/min.

What about the Km [2] of the same protein?
The Km was 160 µM.

B2: Thymidine phosphorylase (Escherichia coli K-12), P07650 (protein)
chain: MFLAQEIIRKKRDGHALSDEEIRFFINGIRDNTISEGQIAALAMTIFFHDMTMPERVSLTMAMRDSGTVLDWKSLHLNGPIVDKHSTGGVGDVTSLMLGPMVAACGGYIPMISGRGLGHTGGTLDKLESIPGFDIFPDDNRFREIIKDVGVAIIGQTSSLAPADKRFYATRDITATVDSIPLITASILAKKLAEGLDALVMDVKVGSGAFMPTYELSEALAEAIVGVANGAGVRTTALLTDMNQVLASSAGNAVEVREAVQFLTGEYRNPRLFDVTMALCVEMLISGKLAKDDAEARAKLQAVLDNGKAAEVFGRMVAAQKGPTDFVENYAKYLPTAMLTKAVYADTEGFVSEMDTRALGMAVVAMGGGRRQASDTIDYSVGFTDMARLGDQVDGQRPLAVIHAKDENNWQEAAKAVKAAIKLADKAPESTPTVYRRISE
For B2, which Vmax [3] is on record?
The Vmax was 0.013 mM/min.

And the Vmax [4]?
Its Vmax is 1.15 mM/min.

And the Km [5]?
The Km was 230 µM.
